# Hits are enriched below; roughly 3.1% of the tested compounds scored in any of these assays.
# Beta cell apopt: beta cell apoptosis inhibition | protection from apoptosis, % (concentration not given with the values) | 0.8% of 300,000 active | INS-1E cytokine-induced death, ATP luminescence, 48 h; percent of positive-control rescue, neutral wells zero;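 active = Every replicate reaches about 75%, or at least half do and their mean reaches it too, limit read from the data; inconclusive = At least half of replicates reach the limit but their mean does not; inactive = Under half of replicates reach the limit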;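 also: 0% = cytokine-treated negative control wells and 100% = positive control rescue; higher means more ATP so stronger rescue from cytokine killing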
# CSC inhib: cancer stem cell inhibition; AID 2717; cancer stem cell-like cells viability, luminescence; inhibition, % at 7.5 µM; 1.1% of 300,000 active; in the data active = inhibition above about 75%; inconclusive = no clear call, values can overlap the other calls; tested in HMLE shEcad cells
# Calb FLC: affects C. albicans growth with fluconazole; growth inhibition, % (no concentration beside the values); C. albicans CaCi-2 (fluconazole-resistant clinical isolate) + fluconazole, Alamar Blue growth, 48 h; 0.57% of 300,000 active;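 active = growth inhibition above about 58% in most replicates, limit read from the data, passing the limit was not always enough; inconclusive = exactly half the replicates above a set limit; inactive = most replicates below a set limit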;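 also: all wells also contain fluconazole at 8 µg/ml as a sub-toxic cotreatment; 0% = median of DMSO wells and 100% = median of geldanamycin control wells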
# T cruzi inh: T. cruzi replication inhibition; T. cruzi beta-gal in NIH3T3, luminescence, 90 h; inhibition, % (no concentration beside the values); 1.4% of 300,000 active; AID 1885;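 active = mean inhibition across valid replicates above about 55%, limit read from the data; inconclusive = mean below that limit but half or more replicates reach it; inactive = mean below it, under half of replicates reach it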;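 also: signal also drops with host cell toxicity which is not excluded here; 0% = plate median of DMSO wells and 100% = zero luminescence signal; higher percent means less beta-gal luminescence so fewer parasites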
#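 Assay system: NIH/3T3 host cells with β-galactosidase reporter T. cruzi; input: 5,000 host fibroblasts per well; compound: single 50 nL compound addition per well in DMSO; timing: ≥90 h infection period, 3 h prior cell attachment; measured by: GalScreen β-gal luminescence, detergent lysis, 60 min; evaluation: percent inhibition of parasite-derived β-gal signal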
# H9c2 TAG inh: inhibitors of triacylglycerol accumulation. 0.66% of 230,000 active. H9c2 cells, Nile Red lipid (TAG) fluorescence; cells loaded with 200 µM oleic acid. AID 651582. inhibition, % at 12.5 µM;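 active = pattern-corrected inhibition of lipid staining of at least 50% with the nuclear-stain viability signal not falling by more than 50%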;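 also: 0% = DMSO wells and 100% = triacsin C control wells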
# Bfl-1 A1 inh: inhibitors of the anti-apoptotic protein A1, read as caspase activation. 0.066% of 330,000 active. caspase activation, % (concentration not given with the values). AID 2462. MEF A1-2A-BIM cells, Caspase-Glo 3/7 luminescence, 3 h; percent of clofoctol response, vehicle zero;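 active = over half of replicate activation scores above 10%, or exactly half above 10 with the replicate mean above 10; inconclusive = replicate mean below 10 yet half the replicates above 10; inactive = over half of replicates below 10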
# * hit, by the source's call; u = inconclusive; x = not tested or not shown.
SMILES,Beta cell apopt,CSC inhib,Calb FLC,T cruzi inh,H9c2 TAG inh,Bfl-1 A1 inh
O=C(COc1ccc([N+](=O)[O-])cc1)Nc1nc(-c2ccccn2)cs1,x,55,4,61*,-7,-1
O=C1CC[C@@H](OCc2ccccc2)CCN1CC[C@H](Sc1ccccc1)c1ccccc1,-1,41,3,21,-16,0
O=[N+]([O-])c1ccc(NC(=S)NCCc2ccc(Cl)cc2)cc1,87*,196*,-22,53,1,0
CN(C)C1=NCCN1CCC1CCCCC1,-1,8,x,x,12,0
COc1cc(C(=O)NC(=S)Nc2ccccc2N2CCOCC2)cc(OC)c1OC,17,14,5,14,16,0
COC(=O)c1cc(NC(=O)/C=C/c2ccc3c(c2)OCO3)cc(C(=O)OC)c1,10,55,0,-9,x,0
CCn1c(=NC(=O)c2ccc(S(=O)(=O)N3CCOCC3)cc2)sc2cccc(OC)c21,88*,33,9,46,-6,0
CC(NC(=O)CCCc1nnc2n(C)c(=O)c3sccc3n12)c1ccccc1 (stereo not given),5,3,-6,-4,x,1
CN(C)CCCN1C(=O)c2cccc3cccc(c23)C1=O,16,-1,8,22,x,0
CCCCC[n+]1ccn(C2=C([O-])c3ccccc3C(=O)/C2=N\S(=O)(=O)c2ccc(Cl)cc2)c1,109*,17,21,46,38,0
O=C(/C=C/c1cccc(Br)c1)NC1CCN(Cc2ccccc2)CC1,-3,7,-6,41,x,1
Clc1ccc(-c2csc(Nc3cccnc3)n2)cc1,-16,6,-8,58*,5,-1
Nc1nc(SCc2ccc(Cl)cc2Cl)c2ncn(C3OC(CO)C(O)C3O)c2n1 (stereo not given),x,x,x,x,-5,x
O=c1c2cccc3c2c(nn1CN1CCOCC1)-c1ccccc1-3,4,7,15,1,-1,1
COc1ccc(-n2c(=S)[nH]c3cc(C(=O)Nc4ccc(F)cc4)ccc3c2=O)c(OC)c1,13,14,-12,-4,x,0
Cc1cc(C)cc(NC(=O)C(=O)NCCCN2CCCC2=O)c1,x,0,-6,2,-13,0
Cc1cc(NC(=O)c2cccc(Oc3ccccc3)c2)n[nH]1,-4,7,96*,-5,25,2
CC(=O)OC[C@]12CC[C@H]3[C@@](C)(CC[C@H]4C(C)(C)CCC[C@]34C)[C@@H]1C[C@@H](C1=CC(=O)O[C@@H]1OC(C)=O)O2,92*,125*,x,x,x,u
CN(C)C=Nc1ncc2c3ccccc3n(CCN(C)C)c2c1C#N,-4,7,-5,26,x,0
Clc1ccc(-c2nnc(-c3ccccc3)c(-c3ccccc3)n2)cc1,3,85*,-27,24,5,0
Cc1ccc(NC2=C(N3CCOCC3)C(=O)c3ccccc3C2=O)cc1,66,-2,39,-22,x,-1
O=C(/C(=C\c1ccccc1)c1nc2ccccc2[nH]1)c1ccc(Cl)cc1,3,79*,18,37,x,-1
Cc1cc(Cl)c(OCCCNCc2ccccc2)c(Br)c1,13,37,-26,56*,5,1
CN(C)CCCN(C(=O)/C=C/c1cccs1)c1nc2ccc(F)cc2s1,20,12,2,42,33,0
Cc1sc(N/N=C/C=C/c2ccccc2)nc1-c1ccccc1,0,12,26,55*,0,1
Cc1ccc(NC(=O)COc2ccc(CCO)cc2-n2nc3ccccc3n2)cc1C,1,60,-4,57*,x,0
Cc1ccsc1C(=O)OCC(=O)NC1CCCC(C)C1C (stereo not given),-4,1,x,x,14,-1
O=C(Nc1ccncc1)c1ccc(-c2ccccc2)cc1,1,-14,11,58*,-34,0
CC(NS(=O)(=O)c1ccc2c(c1)oc(=O)n2C)c1ccccc1 (stereo not given),-2,0,-6,-5,x,0
